Screens deposited in PubChem by several laboratories.
Hits are enriched below; roughly 2.1% of the tested compounds scored in any of these assays.
Scp-1 inhibitor: inhibitors of human Scp-1 phosphatase; Q9GZU7; Recombinant Scp1, phosphopeptide, malachite green phosphate absorbance; inhibition, % at 20 µM; 340,000 compounds, 0.88% hits;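 active = inhibition above about 50% at 20 µM, limit read from the data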
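Incubation: 45 min enzyme reaction at room temperature / System: truncated SCP-1 phosphatase (76-261aa) / Reagent: Phospho 17-mer peptide substrate / Buffer or medium: Acidic Tris acetate buffer with magnesium and detergent / Signal: absorbance at 630 nm / Doses: one concentration, 20 µM, with 1.0% DMSO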
DNMT1 inh: DNMT1 (human) enzyme inhibition; DNMT1 molecular beacon, Hinp1I cleavage, fluorescence; AID 588458; inhibition (reported as % activation of signal), % at 10 µM; 360,000 compounds, 0.83% hits; in the data active = inhibition above about 50%
GRK2 aptamer HTS: inhibitors of human GRK2 displacing RNA aptamer | 330,000 compounds, 0.59% hits | bead flow cytometry, FAM-aptamer displacement from GRK2 | inhibition of aptamer binding, % at 10 µM;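 active = inhibition of aptamer binding above 40%, roughly 3 SD of noise, on plates passing a quality check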;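 note: median bead fluorescence of bound FAM aptamer so fluorescent compounds give negative values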
LMPTP block: blocks human LMPTP phosphatase; P24666; recombinant LMPTP-A, OMFP fluorogenic substrate, fluorescence intensity; inhibition, % at 20 µM; 360,000 compounds, 0.22% hits;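 active = compounds that cut the enzyme signal by at least half of the control window in the single-dose screen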
Target sequence (P24666 whole entry, looked up): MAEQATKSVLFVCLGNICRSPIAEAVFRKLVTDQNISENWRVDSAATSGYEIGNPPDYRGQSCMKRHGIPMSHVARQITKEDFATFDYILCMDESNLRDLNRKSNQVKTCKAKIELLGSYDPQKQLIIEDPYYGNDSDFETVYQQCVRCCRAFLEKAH
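Assay system: LMPTP-A phosphatase enzyme | Input: 0.625 nM enzyme | Also added: Fluorogenic phosphatase substrate OMFP at 400 µM final | Compound dosing: One test concentration per compound, 20 µM, with 3% DMSO overall | Schedule: 50 min enzyme reaction at room temperature, protected from light | Signal: Fluorescence intensity | Benchmarks: no-enzyme and uninhibited controls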
STEP inh: inhibitors of human striatal-enriched phosphatase STEP | P54829 | recombinant STEP, OMFP fluorogenic substrate, fluorescence | inhibition, % at 20 µM | 360,000 compounds, 0.25% hits | AID 588621;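 active = inhibition at 20 µM, scaled per plate between control wells, above about 37%, limit read from the data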
Target sequence (P54829 whole entry, looked up): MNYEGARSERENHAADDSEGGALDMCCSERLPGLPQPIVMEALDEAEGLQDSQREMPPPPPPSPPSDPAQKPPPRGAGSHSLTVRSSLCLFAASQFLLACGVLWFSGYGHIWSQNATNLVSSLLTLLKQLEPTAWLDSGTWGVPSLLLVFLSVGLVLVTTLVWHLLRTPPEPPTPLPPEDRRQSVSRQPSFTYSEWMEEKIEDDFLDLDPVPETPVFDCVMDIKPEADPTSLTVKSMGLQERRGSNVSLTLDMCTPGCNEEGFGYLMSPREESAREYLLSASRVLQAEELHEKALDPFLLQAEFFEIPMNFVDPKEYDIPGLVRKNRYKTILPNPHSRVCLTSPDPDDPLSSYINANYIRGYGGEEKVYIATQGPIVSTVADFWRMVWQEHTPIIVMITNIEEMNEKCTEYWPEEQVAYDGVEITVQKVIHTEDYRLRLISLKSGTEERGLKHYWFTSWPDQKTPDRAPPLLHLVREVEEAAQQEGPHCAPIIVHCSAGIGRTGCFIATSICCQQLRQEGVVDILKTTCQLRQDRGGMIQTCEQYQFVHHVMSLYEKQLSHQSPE
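Measure: Control-normalized % inhibition with plate pattern correction | Test system: STEP phosphatase, cell-free reaction | Medium: pH 6.0 Bis-Tris with DTT and Tween 20 | Technique: Fluorescence, 480/540 nm | Times: Reaction 20 min, ambient temperature | Doses: Single compound dose of 20 µM, 1% DMSO final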
SUMO1 PPI mod: SUMO1-SIM interaction modulation; 360,000 compounds, 0.33% hits; SUMO1 binding to a labelled peptide, TR-FRET, 1 h; P63165; inhibition, % at 20 µM; AID 602429; in the data active = inhibition above about 37%
Scp-1 conf: confirmation of human Scp-1 phosphatase inhibitors. shares compounds with Scp-1 inhibitor. recombinant SCP-1 catalytic domain, phosphate release, malachite green absorbance. inhibition, % at 20 µM. 2,500 compounds, 61% hits
Scp-1 MG ctr: counter-screen for Scp-1 inhibitors: colorimetric interference; shares compounds with Scp-1 inhibitor; AID 540313; 2,500 tested, under 10 active; Colorimetric interference counterscreen, malachite green absorbance 630 nm; apparent inhibition (interference), % at 20 µM;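 note: compounds added after enzyme reaction finished so only phosphate colour detection is probed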
Scp1 DSF: binds human Scp-1, shifting its melting temperature; shares compounds with Scp-1 inhibitor; Recombinant SCP1, Sypro Orange thermal shift Tm; thermal shift relative to vanadate control, % at 40 µM; 1,500 compounds, 25% hits;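 active = substances whose mean melting-temperature shift, as a percentage of the reference inhibitor's shift, reaches about 5.3%, limit read from the data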
Of the large screens only hits and unclear results are named; the others gave an inactive call (follow-up assays come after a bar, where shown).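 Rule for the calls, unless noted: active = inhibition of at least 30% at 20 µM; inactive = the rest.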

Cc1ccc(C(=O)NNC(=O)c2ccc3ccccc3c2O)cc1	Scp-1 inhibitor 75.0 | Scp-1 conf 56.3 | Scp-1 MG ctr inactive | Scp1 DSF inactive
Cc1cc(C)cc(-n2c(C)nc3cc(C(=O)O)ccc32)c1	none
Cc1ccc2[nH]c3c(=O)n(CC(=O)NCc4ccco4)ncc3c2c1	Scp-1 inhibitor 52 | Scp-1 conf inactive | Scp-1 MG ctr inactive
COCCNC(=S)N/N=C(\C)c1ccc(OC)cc1	none
Cc1ccc([N+](=O)[O-])cc1S(=O)(=O)Nc1ccc(OCC(=O)N2CCOCC2)cc1	none
CCc1ccc(NC(=O)Cn2cnc3c(=O)n(C)c(=O)n(C)c32)cc1	none
COc1ccc(/C=C/C(=O)Oc2cccc(/C=N/NC(=O)c3cccc(F)c3)c2)cc1	Scp-1 inhibitor 87 | Scp-1 conf 37 | Scp-1 MG ctr inactive | Scp1 DSF inactive
CC1NC(=O)NC1CCCCCC(=O)Nc1ccc(F)cc1 (stereo not drawn)	none | Scp-1 conf inactive | Scp-1 MG ctr inactive
CCOc1ccc(C2CC(=O)N(Nc3ccc([N+](=O)[O-])cc3[N+](=O)[O-])C2=O)cc1 (stereo not drawn)	none
CN(C)CCn1nnnc1SCC1=C(C(=O)O)N2C(=O)[C@@H](NC(=O)Cc3csc(N)n3)[C@H]2SC1	none
Cn1nc(C(=O)Nc2ccc(-n3cnnn3)cc2)c2ccccc2c1=O	Scp-1 inhibitor 99 | Scp-1 conf 70 | Scp-1 MG ctr inactive | Scp1 DSF inactive
CCCCn1c2nc3ccccc3nc2c2c(=N)oc(C)nc21	none (no result: GRK2 aptamer HTS)
CCC[N+]1(CC#CC2(O)CCCCC2)CCOCC1	Scp-1 inhibitor 58.7 | Scp-1 conf 76.7 | Scp-1 MG ctr inactive | Scp1 DSF inactive
CC(=O)c1ccccc1C(=O)N1CCCC(N2CCN(Cc3ccc4c(c3)OCO4)CC2)C1 (stereo not drawn)	Scp-1 inhibitor 65 | Scp-1 conf inactive | Scp-1 MG ctr inactive
O=C(NCCN1CCNC1=O)C1CCC(=O)N(Cc2cccc(C(F)(F)F)c2)C1 (stereo not drawn)	none | Scp-1 conf inactive | Scp-1 MG ctr inactive
Cc1nc(NC(=O)COC(=O)C2CC2C)c(Cl)cc1Cl (stereo not drawn)	Scp-1 inhibitor 51.1 | Scp-1 conf inactive | Scp-1 MG ctr inactive
COc1ccc(-c2nnc(SCC(=O)NCc3ccco3)o2)cc1	none
Cc1cc(/C=N\NC(=O)COc2cccc3cccnc23)c(C)n1-c1ccccc1	none
CCCCOC(=O)c1cc(-c2ccc(/C=N/n3cnnc3)o2)ccc1Cl	Scp-1 inhibitor 91 | Scp-1 conf inactive | Scp-1 MG ctr inactive
C[C@@H]1CN([C@@H](C)CO)C(=O)Cc2cc(NS(=O)(=O)c3cn(C)cn3)ccc2O[C@@H]1CN(C)C(=O)Nc1ccccc1	Scp-1 inhibitor 88 | Scp-1 conf 62 | Scp-1 MG ctr inactive | Scp1 DSF inactive
CCCCNC(=O)c1nc(-c2ccncc2)oc1-c1ccccc1	none (no result: Scp-1 inhibitor, GRK2 aptamer HTS)
CSc1n[nH]c(NCc2ccc(Cl)cc2)n1	none
CCOC(=O)c1ccc(/C=C2/C=C(c3ccccc3)N(c3ccc(Cl)c(C(=O)O)c3)C2=O)cc1	Scp-1 inhibitor 52 | Scp-1 conf 72 | Scp-1 MG ctr inactive | Scp1 DSF inactive
COc1ccc(CN(C(=O)/C=C/c2ccco2)C2CCS(=O)(=O)C2)cc1 (stereo not drawn)	Scp-1 inhibitor 87 | Scp-1 conf 46 | Scp-1 MG ctr inactive | Scp1 DSF inactive
O=C(CSc1ccsc1[N+](=O)[O-])N1CCN(c2ccccc2)CC1	Scp-1 inhibitor 64 | Scp-1 conf 76 | Scp-1 MG ctr inactive | Scp1 DSF inactive
O=C(CN1CCN(Cc2ccc(F)cc2Cl)C1=O)NCCc1ccccc1	Scp-1 inhibitor 50 | Scp-1 conf inactive | Scp-1 MG ctr inactive
O=C1c2cccnc2-c2ncccc21	none
Cc1ccc(-c2cc(C(=O)Nc3cccnc3)c3ccccc3n2)o1	Scp-1 inhibitor 60, DNMT1 inh 51 | Scp-1 conf 57 | Scp-1 MG ctr inactive | Scp1 DSF 5.7
COc1cc(NC(=O)CCc2c(C)[nH]c(=O)c(C#N)c2C)cc(OC)c1	none
COc1ccccc1-c1oc2ccccc2c1C#CC1(O)CCCCC1	Scp-1 inhibitor 89 | Scp-1 conf inactive | Scp-1 MG ctr inactive
Cc1cccc(NC(=O)C2CCCN2S(=O)(=O)c2ccc3c(c2)n(C)c(=O)c(=O)n3C)c1 (stereo not drawn)	none | Scp-1 conf inactive | Scp-1 MG ctr inactive
CSCCC(NC(=O)COc1ccccc1)C(=O)N(C)CC(=O)Nc1ccc(Cl)cc1 (stereo not drawn)	none
Cn1c(=O)c2sccc2n2c(CCCC(=O)NC3CCN(Cc4ccccc4)CC3)nnc12	none
Cc1ccc(C(=O)NCC(=O)OCC(=O)Nc2ccc3[nH]c(=O)[nH]c3c2)cc1	none
CC(C)c1ccc2oc(-c3ccc(NC(=O)c4ncn[nH]4)cc3)nc2c1	Scp-1 inhibitor 91, SUMO1 PPI mod 47 | Scp-1 conf 53 | Scp-1 MG ctr inactive | Scp1 DSF inactive
Cc1nc2c(c(=O)n1CCC1=CCCCC1)c1nc3ccccc3nc1n2/N=C/c1ccccc1	none
CCOC(=O)C1=CC[C@@H](c2ccccc2)N(S(=O)(=O)c2ccc(C)cc2)[C@@H]1C#N	none (no result: Scp-1 inhibitor, DNMT1 inh, GRK2 aptamer HTS, STEP inh)
COc1ccccc1OCCNC(=O)Cc1ccc(S(=O)(=O)N2CCOCC2)s1	none
CC(=O)Nc1ccc(S(=O)(=O)/N=C2/NC(=O)/C(=C\c3ccco3)S2)cc1	Scp-1 inhibitor 52.6, DNMT1 inh 50.6 | Scp-1 conf 54.1 | Scp-1 MG ctr inactive | Scp1 DSF 10.3
O=C(CCC(=O)N(CC(=O)NC1CCCC1)Cc1ccccc1Cl)Nc1nccs1	none
CN(C)c1ccc(CNS(=O)(=O)c2ccc3c(c2)C(C)(C)C(=O)N3C)cc1	none
